H69AR growth 86K: blocks growth of human H69AR lung tumor cells; viability, % at 10 µM; 85,000 tested, 6% active; AID 598; H69AR lung tumor viability, ATP luminescence, 72 h; stronger effect = lower value;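 active means viability at or below 40%; inactive means viability above 40%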;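 further: multidrug resistant small cell line overexpressing MRP-1 efflux transporter; 100% = mean luminescence of untreated control wells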
tolC growth inh: growth inhibitors of E. coli BW25113 tolC mutant. 65,000 tested, 2.2% active. OD615. growth inhibition, % at 10 µM (by protocol);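 active means growth inhibition at or above a cutoff equal to the mean over every tested compound plus 3 SD, cut at about 60% in these data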;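 further: growth measured after 20 h incubation at 37 °C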
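Signal: optical density read at 615 nm; Assay system: E. coli ΔtolC::kan strain BW25113; Times: 20 h incubation with compound, 37 °C; Dosing: 10 µM final, single dose.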
Jurkat tox 60K: cytotoxicity toward Jurkat cells. inhibition, % at 4 µM. Jurkat E6.1 viability, ATP luminescence, 48 h. AID 463. 56,000 tested, 1.2% active;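 active means inhibition above the mean inhibition of all tested compounds plus 3 SD, cut at about 28% in these data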
HUVEC prolif 384: inhibitors of human endothelial cell proliferation. 86,000 tested, 1.1% active. HUVEC proliferation, CellTiter-Glo luminescence, 72 h; stronger effect = lower value. viability, % at 10 µM (by protocol);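 active means viability at or below 30%; inactive means viability above 30%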;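 further: 100% = median luminescence of DMSO-only cell control wells on each plate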
Fibroblast inh: blocks proliferation of human lung fibroblasts. 85,000 tested, 1.1% active. viability, % at 10 µM. LL 47 human lung fibroblast viability, ATP luminescence; stronger effect = lower value;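 active means viability at or below 50% in the single dose screen; inactive means viability above 50%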;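 further: compound exposure lasted 72 h before the ATP readout; 100% = median luminescence of untreated cell-only wells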
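Times – overnight cell rest, 72 h compound treatment at 37 °C · Test system – human lung fibroblast line LL 47, low passage · Amount – 1,150 cells in each well · Controls – cell-only wells, no compound · Doses – 0.1% DMSO in all compound wells · Measured by – CellTiter-Glo luminescence · Buffer or medium – IMEM plus 15% FBS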
E coli WT exp: growth inhibitors of E. coli BW25113 wild type. AID 710. OD600 absorbance. growth inhibition, % at 100 µM. 98,000 tested, 0.15% active;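 active means growth inhibition above about 50% at one test dose, limit read from the data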;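 further: growth measured after 20 h incubation at 37 °C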
An asterisk follows results filed as active. An excerpt weighted towards active compounds, which were near 6.4% of everything screened.

Screening C/C(O)=C(/C#N)c1nc2ccccc2[nH]1 returned H69AR growth 86K 109, tolC growth inh -16, Jurkat tox 60K 3, HUVEC prolif 384 102, Fibroblast inh 107 and E coli WT exp -12.
For Cc1c(CN(C)C)c2c(n1C)C(=O)c1ccc(Br)cc1-2 the results were H69AR growth 86K 66, tolC growth inh 18, Jurkat tox 60K -8, HUVEC prolif 384 78, Fibroblast inh 77 and E coli WT exp 6.
CCOC(=O)C1CCCN(c2nc3ccccc3nc2C(C#N)C(=O)OCC)C1 (centres undefined) was read as H69AR growth 86K 56, tolC growth inh 53, Jurkat tox 60K -8, HUVEC prolif 384 73, Fibroblast inh 79 and E coli WT exp -3.
Screening CC1=C(C(=O)Nc2ccccc2C)C(c2ccc(C)o2)n2c(s/c(=C/c3ccccc3)c2=O)=N1 (centres undefined) returned H69AR growth 86K 42, HUVEC prolif 384 66, Fibroblast inh 75 and E coli WT exp -30.
Screening O=C(C#Cc1ccccc1)c1cccc([N+](=O)[O-])c1 returned H69AR growth 86K 1.4*, HUVEC prolif 384 45, Fibroblast inh 18* and E coli WT exp -1.
For CCOC(=O)N1CCN(C(=O)c2ccc(C)c(S(=O)(=O)Nc3cccc(C)c3C)c2)CC1 the results were H69AR growth 86K 40*, tolC growth inh 19, Jurkat tox 60K 6, HUVEC prolif 384 85, Fibroblast inh 82 and E coli WT exp 5.
COC(=O)c1ccc(Cl)c(NC(=O)NC2CCCCC2)c1 was read as H69AR growth 86K 29*, tolC growth inh -12, Jurkat tox 60K -4, HUVEC prolif 384 87, Fibroblast inh 102 and E coli WT exp 2.
C(=N\c1nccs1)/c1c[nH]c2ccccc12 was read as H69AR growth 86K 72, tolC growth inh 2, HUVEC prolif 384 83, Fibroblast inh 99 and E coli WT exp -6.
Screening COc1ccc(CCN2C(=O)C3C4C=CC(C3C2=O)C2C(=O)N(CCc3ccc(OC)c(OC)c3)C(=O)C42)cc1OC (centres undefined) returned H69AR growth 86K 40*, HUVEC prolif 384 96, Fibroblast inh 103 and E coli WT exp 4.
CC(=O)c1ccc(N=Cc2c(O)n(-c3cc(Cl)ccc3N3CCOCC3)c(=O)c3ccccc23)cc1 was read as H69AR growth 86K 86, HUVEC prolif 384 92, Fibroblast inh 99 and E coli WT exp -15.
For COc1cccc(-c2nc(CS(=O)(=O)CC(=O)Nc3c(C)cccc3C)c(C)o2)c1 the results were H69AR growth 86K 14*, tolC growth inh -10, Jurkat tox 60K -7, HUVEC prolif 384 79, Fibroblast inh 92 and E coli WT exp -2.
`CCOc1ccc2nc(NC(=O)Nc3ccccc3)sc2c1` gave H69AR growth 86K 86, HUVEC prolif 384 75, Fibroblast inh 112 and E coli WT exp -2.
Screening CCC(=O)Oc1ccc(/C(CC)=C(\CC)c2ccc(OC(=O)CC)cc2)cc1 returned H69AR growth 86K 10*, tolC growth inh 5, HUVEC prolif 384 55 and Fibroblast inh 70.
For Cn1c(-c2ccc3c(c2)OCO3)cnc1NCc1cccc(Cl)c1 the results were H69AR growth 86K 33*, tolC growth inh 37, Jurkat tox 60K 8, HUVEC prolif 384 39, Fibroblast inh 89 and E coli WT exp 47.
For C=C(C)COc1ccc(-c2[nH]ncc2-c2ccccc2)c(O)c1 the results were H69AR growth 86K 39*, HUVEC prolif 384 38, Fibroblast inh 94 and E coli WT exp 26.
For CCN1CCN(c2nc3ccccc3nc2C(C#N)C(=O)OC2CCCCC2)CC1 (centres undefined) the results were H69AR growth 86K 50, tolC growth inh 42, Jurkat tox 60K 3, HUVEC prolif 384 37, Fibroblast inh 81 and E coli WT exp -6.
Cc1cccc(CS(=O)(=O)c2nnc([C@H](Cc3ccccc3)NC(=O)OC(C)(C)C)o2)c1 was read as H69AR growth 86K 0.5*, HUVEC prolif 384 47, Fibroblast inh 108 and E coli WT exp 4.
`COc1ccc(-c2[nH]ncc2-c2cnc(C)s2)c(O)c1` gave H69AR growth 86K 101, tolC growth inh 1, Jurkat tox 60K 9, HUVEC prolif 384 86, Fibroblast inh 96 and E coli WT exp 7.
Cc1ccc(S(=O)(=O)N2CCCC(C(=O)NCc3ccco3)C2)cc1Cl (centres undefined) was read as H69AR growth 86K 75, HUVEC prolif 384 101 and Fibroblast inh 99.
`O=C(COc1cccc(C(F)(F)F)c1)Nc1ccc(S(=O)(=O)N2CCCC2)cc1` gave H69AR growth 86K 89, tolC growth inh 64*, Jurkat tox 60K 2, HUVEC prolif 384 95, Fibroblast inh 96 and E coli WT exp -7.
